According to ChEMBL document CHEMBL1152787, “Search for MDR modulators: design, syntheses and evaluations of N-substituted acridones for interactions with p-glycoprotein and Mg2+” (Bioorg Med Chem, 2009):

What was measured:
[1] = molecular target: T1, ATP-dependent translocase ABCB1 (Homo sapiens, UniProt P08183); assay: Inhibition of P-gp ATPase activity in […] DC-3F/ADX cells assessed as increase in basal activity measured by NADH level at 5 uM by spectrophotometric method; assay type: cell-based; parameters: scale not given: the % may be the effect or the level left; details: Chinese hamster
How it was run: (§1)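 P-gp basal MgATP hydrolysis in vesicle suspension, monitored continuously by spectrophotometry. ADP formation is coupled through phosphoenolpyruvate→pyruvate→lactate with NADH→NAD+ conversion, read as NADH absorbance at 340 nm in a 96-well plate. Compound stocks of 0.5, 5 and 50 µM give final well concentrations of 0.05, 0.5 and 5 µM. Run in triplicate.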

[2] = Lipophilicity, log P of the compound; assay type: physicochemical; details: octanol/water
[3] = molecular target: T1, ATP-dependent translocase ABCB1; assay: Inhibition of P-gp ATPase activity in […] DC-3F/ADX cells assessed as increase in basal activity measured by NADH level at 0.05 uM by spectrophotometric method; assay type: cell-based; parameters: scale not given: the % may be the effect or the level left; details: Chinese hamster; how it was run: as §1
[4] = molecular target: T1, ATP-dependent translocase ABCB1; assay: Inhibition of P-gp ATPase activity in […] DC-3F/ADX cells assessed as increase in basal activity measured by NADH level at 0.5 uM by spectrophotometric method; assay type: cell-based; parameters: scale not given: the % may be the effect or the level left; details: Chinese hamster; how it was run: as §1

T1 sequence (P08183 whole entry): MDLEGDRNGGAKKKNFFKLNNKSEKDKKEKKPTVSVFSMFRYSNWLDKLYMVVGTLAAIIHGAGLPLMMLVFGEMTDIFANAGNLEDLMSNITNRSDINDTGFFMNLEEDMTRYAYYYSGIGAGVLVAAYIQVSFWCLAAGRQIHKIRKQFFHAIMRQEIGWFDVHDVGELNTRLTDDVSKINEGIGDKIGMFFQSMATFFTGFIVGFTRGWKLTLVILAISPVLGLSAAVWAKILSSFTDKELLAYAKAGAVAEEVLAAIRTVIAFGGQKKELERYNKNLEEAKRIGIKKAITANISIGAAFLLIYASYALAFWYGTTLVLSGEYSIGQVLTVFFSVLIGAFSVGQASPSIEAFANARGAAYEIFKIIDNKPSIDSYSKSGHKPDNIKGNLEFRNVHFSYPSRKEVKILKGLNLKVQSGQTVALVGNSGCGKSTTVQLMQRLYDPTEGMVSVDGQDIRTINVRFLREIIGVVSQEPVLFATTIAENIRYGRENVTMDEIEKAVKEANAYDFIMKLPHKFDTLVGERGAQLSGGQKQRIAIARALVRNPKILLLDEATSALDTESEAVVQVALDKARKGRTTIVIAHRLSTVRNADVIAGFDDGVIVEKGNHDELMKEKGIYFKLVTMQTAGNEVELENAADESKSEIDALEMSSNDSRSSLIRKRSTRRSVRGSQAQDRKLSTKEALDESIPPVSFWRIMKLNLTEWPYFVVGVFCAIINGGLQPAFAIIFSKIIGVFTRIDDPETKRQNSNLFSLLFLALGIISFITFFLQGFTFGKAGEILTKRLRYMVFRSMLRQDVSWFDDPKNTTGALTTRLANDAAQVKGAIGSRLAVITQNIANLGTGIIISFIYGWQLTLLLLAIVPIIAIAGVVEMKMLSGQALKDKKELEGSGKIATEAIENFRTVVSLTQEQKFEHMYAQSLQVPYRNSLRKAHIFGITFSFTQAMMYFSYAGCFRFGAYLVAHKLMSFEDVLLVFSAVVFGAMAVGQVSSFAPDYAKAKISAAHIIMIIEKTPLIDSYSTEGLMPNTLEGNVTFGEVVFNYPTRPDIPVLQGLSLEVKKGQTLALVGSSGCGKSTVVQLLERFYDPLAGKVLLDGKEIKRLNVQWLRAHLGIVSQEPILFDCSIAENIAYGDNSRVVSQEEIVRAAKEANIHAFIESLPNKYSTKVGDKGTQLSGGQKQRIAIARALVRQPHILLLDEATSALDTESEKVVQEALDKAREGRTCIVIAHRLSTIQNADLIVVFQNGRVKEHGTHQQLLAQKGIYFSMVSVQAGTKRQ

| SMILES | Activity [1] | logP [2] | Activity [3] | Activity [4] |
| --- | --- | --- | --- | --- |
| O=c1c2ccccc2n(CC(O)CN2CCCCC2)c2ccccc12 (configuration not stated) | 44% | 2.14 | 33% | 40% |
| O=c1c2ccccc2n(CC(O)CN2CCC(N3CCCCC3)CC2)c2ccccc12 (configuration not stated) | 31% | 2.56 | 25% | 32% |
| O=c1c2ccccc2n(CC(O)CN2CCOCC2)c2ccccc12 (configuration not stated) | 30% | 1.08 | 24% | 27% |
| CC(=O)[C@H]1CC[C@H]2[C@@H]3CCC4=CC(=O)CC[C@]4(C)[C@H]3CC[C@]12C [PROGESTERONE] | 34% | – | – | 30% |
| CCCNCC(O)COc1ccccc1C(=O)CCc1ccccc1 (configuration not stated) [PROPAFENONE] | 40% | – | – | 31% |
| COc1ccc(CCN(C)CCCC(C#N)(c2ccc(OC)c(OC)c2)C(C)C)cc1OC (configuration not stated) [VERAPAMIL] | 33% | – | – | 30% |
| CC[C@]1(O)C[C@@H]2CN(CCc3c([nH]c4ccccc34)[C@@](C(=O)OC)(c3cc4c(cc3OC)N(C)[C@H]3[C@@](O)(C(=O)OC)[C@H](OC(C)=O)[C@]5(CC)C=CCN6CC[C@]43[C@@H]65)C2)C1 [VINBLASTINE] | 35% | – | – | 31% |

The remaining lines, values ahead:

| Activity [1] | logP [2] | Activity [3] | Activity [4] | SMILES |
| --- | --- | --- | --- | --- |
| 38% | 1.73 | 31% | 34% | O=c1c2ccccc2n(CC(O)CN2CCCC2)c2ccccc12 (configuration not stated) |
| 36% | 1.98 | 29% | 32% | CCN(CC)CC(O)Cn1c2ccccc2c(=O)c2ccccc21 (configuration not stated) |
| 28% | 2.58 | 18% | 21% | CC(C)N(CC(O)Cn1c2ccccc2c(=O)c2ccccc21)C(C)C (configuration not stated) |
